According to ChEMBL document CHEMBL1149147, “NR2B-selective N-methyl-D-aspartate antagonists: synthesis and evaluation of 5-substituted benzimidazoles” (J Med Chem, 2004):

Key:
[1] = biological target: T1, Glutamate NMDA receptor; GRIN1/GRIN2B (Homo sapiens, UniProt Q05586+Q13224); test: Compound was evaluated for in vitro inhibition of [3H][(E)-N-(2-methoxybenzyl)cinnamamidine binding to human NR1a/NR2B receptors expressed in LtK-cells; assay type: cell-based
[2] = biological target: T2, Adrenergic receptor alpha-1 (Rattus norvegicus, UniProt P15823+P23944+P43140); test: In vitro inhibitory activity against alpha-1 adrenergic receptor binding to rat brain membranes; design: species or system Membrane
T2 sequence (P15823 whole entry): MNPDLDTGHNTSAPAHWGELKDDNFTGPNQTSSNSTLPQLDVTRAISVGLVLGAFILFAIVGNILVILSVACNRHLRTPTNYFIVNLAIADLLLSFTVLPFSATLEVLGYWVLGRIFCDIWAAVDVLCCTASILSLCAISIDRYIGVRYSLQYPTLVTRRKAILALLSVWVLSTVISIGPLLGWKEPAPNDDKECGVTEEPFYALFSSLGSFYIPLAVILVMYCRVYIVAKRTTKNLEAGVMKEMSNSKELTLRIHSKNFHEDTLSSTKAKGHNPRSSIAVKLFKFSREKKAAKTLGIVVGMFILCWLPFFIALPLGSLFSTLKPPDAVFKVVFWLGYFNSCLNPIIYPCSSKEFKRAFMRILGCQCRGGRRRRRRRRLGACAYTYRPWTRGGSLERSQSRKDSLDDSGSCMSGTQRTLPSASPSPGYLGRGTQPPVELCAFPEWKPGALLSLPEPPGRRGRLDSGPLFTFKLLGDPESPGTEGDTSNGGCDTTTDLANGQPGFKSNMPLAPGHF
T2 sequence (P23944 whole entry): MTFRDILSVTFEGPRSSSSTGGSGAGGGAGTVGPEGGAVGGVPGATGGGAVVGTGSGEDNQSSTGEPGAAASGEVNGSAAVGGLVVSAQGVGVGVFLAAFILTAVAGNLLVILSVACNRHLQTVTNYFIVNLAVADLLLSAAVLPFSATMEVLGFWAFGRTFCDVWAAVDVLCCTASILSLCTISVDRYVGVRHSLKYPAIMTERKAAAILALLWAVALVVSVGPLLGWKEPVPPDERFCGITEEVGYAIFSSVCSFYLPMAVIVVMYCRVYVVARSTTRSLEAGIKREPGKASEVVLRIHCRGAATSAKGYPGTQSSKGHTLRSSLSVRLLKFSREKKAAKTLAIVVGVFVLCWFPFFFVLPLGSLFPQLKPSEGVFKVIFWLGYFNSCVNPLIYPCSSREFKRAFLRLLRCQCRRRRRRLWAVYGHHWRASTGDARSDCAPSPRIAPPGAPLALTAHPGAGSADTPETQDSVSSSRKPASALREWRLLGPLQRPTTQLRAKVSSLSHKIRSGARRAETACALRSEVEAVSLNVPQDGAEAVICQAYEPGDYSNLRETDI
T2 sequence (P43140 whole entry): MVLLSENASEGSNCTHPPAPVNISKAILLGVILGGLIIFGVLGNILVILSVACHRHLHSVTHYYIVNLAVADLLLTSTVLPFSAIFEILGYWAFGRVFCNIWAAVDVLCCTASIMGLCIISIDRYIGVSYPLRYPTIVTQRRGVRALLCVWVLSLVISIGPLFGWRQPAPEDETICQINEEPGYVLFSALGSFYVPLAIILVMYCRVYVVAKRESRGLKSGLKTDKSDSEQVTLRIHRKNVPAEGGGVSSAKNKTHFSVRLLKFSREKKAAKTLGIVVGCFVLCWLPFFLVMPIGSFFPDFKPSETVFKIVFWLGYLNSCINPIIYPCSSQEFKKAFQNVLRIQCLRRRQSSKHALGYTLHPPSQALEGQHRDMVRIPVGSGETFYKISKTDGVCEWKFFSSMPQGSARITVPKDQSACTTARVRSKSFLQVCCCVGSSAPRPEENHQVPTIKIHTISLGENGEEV
Method in brief: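 Competition binding to α1-adrenergic receptors on membranes prepared from rat brain, using the prazosin binding assay. IC50 is the geometric mean of at least 4 determinations.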

[3] = biological target: T1, Glutamate NMDA receptor; GRIN1/GRIN2B; test: In vitro inhibition of Glu/Gly stimulated [Ca2+] influx in LtK-cells expressing the hNR1a/NR2B receptor; assay type: functional
Method in brief: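 Fluorescence readout of Ca2+ flux stimulated by glutamate/glycine in Ltk- cells stably expressing human NR1a/NR2B, measured as inhibition. IC50 is the geometric mean of at least n = 4, with 2×SEGM given.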

[4] = biological target: Voltage-gated inwardly rectifying potassium channel KCNH2 (Homo sapiens, UniProt Q12809); test: In vitro inhibition of MK-499 binding to hERG in HEK293 cells; assay type: cell-based; conditions: read-out: IP
[5] = Oral bioavailability in rat; assay type: ADME, organism-based; conditions: in vivo
Method in brief: (§1)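 Conscious male Sprague-Dawley rats (n = 3–4) given single doses: 2 mg/kg iv in 100% DMSO, or 10 mg/kg po by gavage in 1% methylcellulose. Plasma was sampled at multiple times up to 24 h. Interanimal variability was below 20%.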

[6] = Half-life in rats was determined; assay type: ADME, organism-based; conditions: rat, in vivo; method in brief: as §1
[7] = Oral bioavailability in dog (mongrel); assay type: ADME, organism-based, Canis lupus familiaris; conditions: in vivo
Method in brief: (§2)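 Single doses in dogs (n = 2): 1 mg/kg iv in 100% DMSO, or 3 mg/kg po gavaged in 1% methylcellulose suspension. Plasma was sampled at multiple time points up to 24 h. Interanimal variability was below 20%.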

[8] = Plasma clearance (in vivo) in mongrel dogs was determined; assay type: ADME, organism-based, Canis lupus familiaris; conditions: dog; method in brief: as §2
[9] = Half-life in mongrel dogs was determined; assay type: ADME, organism-based, Canis lupus familiaris; conditions: dog, in vivo; method in brief: as §2
[10] = system: Rattus norvegicus; test: Compound was evaluated in vivo for carrageenan induced mechanical hyperalgesia in rats, intravenously; assay type: functional
Method in brief: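 Male Sprague-Dawley rats (100–120 g) received 4.5 mg carrageenan in 0.15 mL saline intraplantar, or saline. Agent was given iv in 50% PEG-200/D5W (n = 6/dose) 15 min before the paw pressure read at 3 h. Threshold was taken as vocalization on an algometer.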

[11] = Plasma clearance (in vivo) in rats was determined; assay type: ADME, organism-based; conditions: rat; method in brief: as §1
[12] = system: Rattus norvegicus; test: Compound was evaluated in vivo for carrageenan induced mechanical hyperalgesia in rats, perorally; assay type: functional
Method in brief: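 Male Sprague-Dawley rats (100–120 g) received 4.5 mg carrageenan intraplantar, with a 3 h post-injection paw pressure (vocalization) threshold. Agent was gavaged in 1% methylcellulose suspension (n = 8/dose) 1 h before the reading. Response is expressed as % of carrageenan hyperalgesia; the highest oral dose was 30 mg/kg, one determination.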

T1 sequence (Q13224 whole entry, other chains not shown): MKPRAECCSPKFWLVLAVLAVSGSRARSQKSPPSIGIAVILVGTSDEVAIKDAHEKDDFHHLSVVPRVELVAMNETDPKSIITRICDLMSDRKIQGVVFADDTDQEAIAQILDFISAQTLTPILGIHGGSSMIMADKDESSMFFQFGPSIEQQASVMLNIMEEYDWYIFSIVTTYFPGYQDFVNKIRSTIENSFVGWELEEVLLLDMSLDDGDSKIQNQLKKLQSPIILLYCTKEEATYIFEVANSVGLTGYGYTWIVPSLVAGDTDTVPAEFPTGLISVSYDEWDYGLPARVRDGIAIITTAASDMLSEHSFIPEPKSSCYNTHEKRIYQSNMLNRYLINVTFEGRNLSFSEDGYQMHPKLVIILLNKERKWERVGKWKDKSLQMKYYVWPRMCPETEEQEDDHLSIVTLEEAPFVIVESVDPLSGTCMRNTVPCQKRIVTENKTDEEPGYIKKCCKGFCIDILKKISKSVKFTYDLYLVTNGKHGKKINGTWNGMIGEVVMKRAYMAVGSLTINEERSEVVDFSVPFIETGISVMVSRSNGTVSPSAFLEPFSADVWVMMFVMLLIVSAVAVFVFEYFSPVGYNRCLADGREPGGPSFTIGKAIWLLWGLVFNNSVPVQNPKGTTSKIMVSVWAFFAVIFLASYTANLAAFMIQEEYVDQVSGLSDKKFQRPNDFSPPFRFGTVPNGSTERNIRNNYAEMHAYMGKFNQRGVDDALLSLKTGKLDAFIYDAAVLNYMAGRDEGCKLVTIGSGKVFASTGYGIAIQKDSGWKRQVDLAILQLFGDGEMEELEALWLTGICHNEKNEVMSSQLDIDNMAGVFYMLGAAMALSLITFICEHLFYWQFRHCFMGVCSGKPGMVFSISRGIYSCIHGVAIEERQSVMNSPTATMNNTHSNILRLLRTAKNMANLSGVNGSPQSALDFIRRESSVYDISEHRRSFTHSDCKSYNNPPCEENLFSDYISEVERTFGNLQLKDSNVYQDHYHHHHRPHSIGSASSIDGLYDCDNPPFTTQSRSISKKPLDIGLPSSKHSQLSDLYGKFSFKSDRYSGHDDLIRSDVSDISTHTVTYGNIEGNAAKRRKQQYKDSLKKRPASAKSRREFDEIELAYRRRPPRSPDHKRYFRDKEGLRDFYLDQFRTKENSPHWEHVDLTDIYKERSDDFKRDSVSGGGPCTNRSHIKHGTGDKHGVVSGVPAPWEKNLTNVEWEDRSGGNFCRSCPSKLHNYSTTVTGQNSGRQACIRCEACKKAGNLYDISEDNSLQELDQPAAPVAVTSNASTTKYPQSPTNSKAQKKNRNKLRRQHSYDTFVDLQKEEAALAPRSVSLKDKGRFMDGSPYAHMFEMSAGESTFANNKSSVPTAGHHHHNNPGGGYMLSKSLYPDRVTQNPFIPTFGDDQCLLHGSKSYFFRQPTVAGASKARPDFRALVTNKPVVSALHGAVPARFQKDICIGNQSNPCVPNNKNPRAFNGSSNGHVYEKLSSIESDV
Sequence of Voltage-gated inwardly rectifying potassium channel KCNH2 (Q12809 whole entry): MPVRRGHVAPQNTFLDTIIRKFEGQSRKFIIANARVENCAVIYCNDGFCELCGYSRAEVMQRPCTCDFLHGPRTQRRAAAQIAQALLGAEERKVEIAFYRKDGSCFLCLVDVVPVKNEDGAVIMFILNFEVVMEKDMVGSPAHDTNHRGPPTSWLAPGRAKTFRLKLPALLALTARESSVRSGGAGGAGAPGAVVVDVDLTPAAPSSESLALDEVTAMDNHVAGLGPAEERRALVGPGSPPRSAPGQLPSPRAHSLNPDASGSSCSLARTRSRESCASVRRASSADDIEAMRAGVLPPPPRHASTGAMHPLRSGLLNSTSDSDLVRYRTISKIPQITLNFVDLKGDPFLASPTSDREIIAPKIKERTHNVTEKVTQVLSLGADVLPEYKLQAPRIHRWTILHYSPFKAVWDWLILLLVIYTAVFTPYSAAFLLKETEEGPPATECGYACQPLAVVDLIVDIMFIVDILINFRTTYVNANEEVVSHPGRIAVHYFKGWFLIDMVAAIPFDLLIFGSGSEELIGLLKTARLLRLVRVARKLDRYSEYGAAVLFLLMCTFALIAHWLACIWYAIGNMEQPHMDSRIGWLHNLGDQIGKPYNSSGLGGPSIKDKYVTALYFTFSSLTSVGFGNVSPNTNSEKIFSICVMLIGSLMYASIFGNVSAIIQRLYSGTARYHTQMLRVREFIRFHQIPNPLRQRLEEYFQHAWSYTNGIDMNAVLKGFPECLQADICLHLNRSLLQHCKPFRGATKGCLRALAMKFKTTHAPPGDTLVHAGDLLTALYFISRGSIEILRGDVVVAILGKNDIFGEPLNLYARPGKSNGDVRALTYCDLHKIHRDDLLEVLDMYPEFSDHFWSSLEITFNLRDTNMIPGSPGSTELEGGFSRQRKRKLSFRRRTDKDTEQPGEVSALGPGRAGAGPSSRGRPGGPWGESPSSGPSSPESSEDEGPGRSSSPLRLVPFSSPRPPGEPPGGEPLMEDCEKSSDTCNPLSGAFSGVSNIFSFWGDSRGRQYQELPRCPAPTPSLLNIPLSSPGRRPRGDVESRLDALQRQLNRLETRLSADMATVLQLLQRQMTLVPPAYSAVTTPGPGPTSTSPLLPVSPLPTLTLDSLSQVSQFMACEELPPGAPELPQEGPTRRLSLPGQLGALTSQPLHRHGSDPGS

| Structure (SMILES) | Ki [1] | IC50 [2] | IC50 [3] | IC50 [4] | bioavailability [5] | half-life [6] | bioavailability [7] | clearance [8] | half-life [9] | Activity [10] | clearance [11] | Activity [12] |
| --- | --- | --- | --- | --- | --- | --- | --- | --- | --- | --- | --- | --- |
| Oc1ccc2[nH]c(CN3CCC(Cc4cccc(F)c4)CC3)nc2c1 | 4.2 nM | 520 nM | 44 nM | 2100 nM |  |  |  |  |  |  |  |  |
| c1ccc(CC2CCN(Cc3nc4ccccc4[nH]3)CC2)cc1 | 420 nM | 2800 nM | 710 nM | 1400 nM |  |  |  |  |  |  |  |  |
| CC(C)S(=O)(=O)Nc1ccc2[nH]c(Cc3ccc(Oc4ccccc4)cc3)nc2c1 | 15 nM | 3100 nM | 14 nM |  |  |  |  |  |  |  |  |  |
| Cc1ccc(CC2CCN(Cc3nc4cc(O)ccc4[nH]3)CC2)cc1 | 0.4 nM | 830 nM | 5.7 nM | 390 nM |  |  |  |  |  |  |  |  |
| CS(=O)(=O)Nc1ccc2nc(CN3CCC(Cc4ccccc4)CC3)[nH]c2c1 | 0.99 nM | 1500 nM | 1.9 nM | 340 nM |  |  |  |  |  |  |  |  |
| CN(c1ccc2[nH]c(Cc3ccc(Oc4ccccc4)cc3)nc2c1)S(C)(=O)=O | 470 nM | 2000 nM | 25 nM | 640 nM |  |  |  |  |  |  |  |  |
| O=[N+]([O-])c1ccc2[nH]c(Cc3ccc(Oc4ccccc4)cc3)nc2c1 |  | 1200 nM | 6600 nM | 770 nM |  |  |  |  |  |  |  |  |
| Oc1ccc2[nH]c(Cc3ccc(Oc4ccccc4)cc3)nc2c1 | 3.2 nM | 200 nM | 9.2 nM | 720 nM |  |  |  |  |  |  |  |  |
| N#Cc1ccc2[nH]c(Cc3ccc(Oc4ccccc4)cc3)nc2c1 | 790 nM | 3400 nM | 800 nM | 1100 nM |  |  |  |  |  |  |  |  |
| Oc1cccc2[nH]c(Cc3ccc(Oc4ccccc4)cc3)nc12 | 140 nM | 5500 nM | 150 nM | 860 nM |  |  |  |  |  |  |  |  |
| CCCS(=O)(=O)Nc1ccc2[nH]c(Cc3ccc(Oc4ccccc4)cc3)nc2c1 | 21 nM | 4800 nM | 19 nM | 400 nM |  |  |  |  |  |  |  |  |
| Oc1ccc2[nH]c(CN3CCC(Cc4ccc(F)cc4)CC3)nc2c1 | 1.1 nM | 620 nM | 12 nM | 500 nM |  |  |  |  |  |  |  |  |
| CC(C)S(=O)(=O)Nc1ccc2[nH]c(CN3CCC(Cc4ccccc4)CC3)nc2c1 | 240 nM | 570 nM | 300 nM |  |  |  |  |  |  |  |  |  |
| Nc1ccc2[nH]c(Cc3ccc(Oc4ccccc4)cc3)nc2c1 | 180 nM | 2600 nM | 78 nM | 120 nM |  |  |  |  |  |  |  |  |
| Oc1ccc2[nH]c(CN3CCC(Cc4ccccc4)CC3)nc2c1 |  | 670 nM | 8.2 nM | 2600 nM | 20% | > 8 h | 90% | 0.6 mL/min/kg | 6.7 h | 3.3 mg/kg | 22.8 mL/min/kg |  |
| CC(=O)Nc1ccc2[nH]c(Cc3ccc(Oc4ccccc4)cc3)nc2c1 | 93 nM | 20000 nM | 42 nM | 2600 nM |  |  |  |  |  |  |  |  |
| CCS(=O)(=O)Nc1ccc2[nH]c(Cc3ccc(Oc4ccccc4)cc3)nc2c1 | 3 nM | 2800 nM | 2.1 nM | 1600 nM |  |  |  |  |  |  |  |  |
| Oc1ccc2[nH]c(CN3CCC(Cc4c(F)cccc4F)CC3)nc2c1 | 0.82 nM | 2600 nM | 21 nM | 3000 nM |  |  |  |  |  |  |  |  |
| CS(=O)(=O)Nc1ccc2[nH]c(Cc3ccc(Oc4ccccc4)cc3)nc2c1 | 0.68 nM | 4000 nM | 0.72 nM | 120 nM | 97% | 1.97 h |  |  |  |  | 8.3 mL/min/kg | >30 mg/kg |
| O=S(=O)(Nc1ccc2[nH]c(Cc3ccc(Oc4ccccc4)cc3)nc2c1)c1ccccc1 | 17 nM | 14000 nM | 49 nM | 680 nM |  |  |  |  |  |  |  |  |
| COc1ccc2[nH]c(Cc3ccc(Oc4ccccc4)cc3)nc2c1 | 8400 nM | 530 nM | 9200 nM |  |  |  |  |  |  |  |  |  |
| c1ccc(Oc2ccc(Cc3nc4ccccc4[nH]3)cc2)cc1 | 260 nM | 4200 nM | 200 nM | 2000 nM |  |  |  |  |  |  |  |  |
| Oc1ccc2[nH]c(CN3CCC(Cc4ccccc4F)CC3)nc2c1 | 0.85 nM | 730 nM | 9.7 nM | 2900 nM | 6.4% | 1 h | 87% | 0.6 mL/min/kg | 6.5 h | <3 mg/kg | 12.3 mL/min/kg |  |
